In the library only some 2.4% were active in any assay of this set; here they are far more common.
rRNA inh HTS: reduced GFP signal of wild-type E. coli, primary screen, bacterial rRNA inhibitor project, GFP/RFP fluorescence, OD600, single point. GFP signal change (wild-type ribosome), % (concentration not given with the values). AID 720706, 2013. E. coli WT GFP vs humanized-ribosome RFP mutants, 24 h; active compounds read low; DMSO median 0, no signal -100. hit rate 1.6% among 350,000;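 active = significant combined selectivity score with lowered wild-type GFP, culture density cut under 30%, mutant RFP and density less affected; inactive = any of these conditions unmet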
EWS-Fli block: EWS/Fli-driven NR0B1 reporter inhibitors, primary screen, A673 cells, NR0B1 luciferase, luminescence, MLPCN library; viability-normalised; inhibition, % at 12.6 µM; hit rate 0.67% among 350,000;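 active = mean inhibition of at least 50% after viability correction, with every replicate also passing that limit; inconclusive = mean reaches 50% but only one of two replicates passes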;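 note: firefly luciferase signal divided by Alamar Blue viability fluorescence both relative to DMSO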
LGR2 inh: inhibitors of bursicon-induced LGR2 CRE-luciferase signal, primary screen, cell-based, HEK293, CRE-luciferase reporter, bursicon stimulation; Drosophila bursicon receptor LGR2 (rickets); bursicon-stimulated, 4 h; inhibition, % at 9.99 µM; hit rate 0.35% among 380,000; AID 720647, 2013;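 active = drop in luminescence signal, shown as inhibition above about 50% in the replicate tests, limit read from the data, passing the limit was not always enough; inconclusive = probably only some replicates passing the limit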;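 note: agonist challenge used bursicon conditioned medium at about half maximal strength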
E-sel inducer: E-selectin induction in HUVECs, primary screen, imaging, HUVEC, immunofluorescence imaging, single point; normalized: neutral wells 0, TNF-alpha wells 100; activation, % at 7.58 µM; hit rate 0.37% among 260,000;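 active = mean E-selectin-positive cell signal at least 10% of the positive control, reached in at least 60% of replicates, without over 20% cell loss; inconclusive = no rule given, readout overlaps actives, possibly toxicity-flagged; inactive = the rest, including those meeting only one limit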
Target sequence (P16581 whole entry, looked up): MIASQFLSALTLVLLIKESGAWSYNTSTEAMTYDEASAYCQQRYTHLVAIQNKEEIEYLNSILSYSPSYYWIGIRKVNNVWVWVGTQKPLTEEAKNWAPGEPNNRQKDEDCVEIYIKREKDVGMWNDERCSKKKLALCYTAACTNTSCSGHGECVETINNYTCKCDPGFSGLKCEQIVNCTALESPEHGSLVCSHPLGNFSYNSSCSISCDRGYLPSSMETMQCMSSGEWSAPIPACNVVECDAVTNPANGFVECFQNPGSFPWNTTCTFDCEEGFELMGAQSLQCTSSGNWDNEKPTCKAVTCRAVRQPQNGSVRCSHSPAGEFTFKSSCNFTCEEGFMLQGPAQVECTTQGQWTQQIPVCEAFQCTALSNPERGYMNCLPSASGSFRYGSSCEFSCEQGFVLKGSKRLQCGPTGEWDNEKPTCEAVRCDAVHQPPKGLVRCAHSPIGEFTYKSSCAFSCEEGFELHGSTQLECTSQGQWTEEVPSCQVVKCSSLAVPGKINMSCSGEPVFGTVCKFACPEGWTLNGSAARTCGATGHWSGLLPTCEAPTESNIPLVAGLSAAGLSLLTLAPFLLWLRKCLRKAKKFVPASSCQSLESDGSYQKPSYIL
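Assay system: HUVEC primary endothelial cells. Input: 3,000 HUVEC seeded per well. Doses: one compound dose added by pin transfer. Read-out basis: % PE-positive cells. Benchmarks: TNF-alpha high, DMSO low. Detection: immunofluorescence imaging. Buffer or medium: EGM-2, gelatin.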
AID977621: growth inhibition of wild-type GFP E. coli, dose response, H69 mutant RFP, cherry-pick; shares compounds with rRNA inh HTS; AID 977621, 2014; E. coli wild-type GFP strain growth, fluorescence, 24 h; activity change, negative = inhibition at 50 µM; 1,900 tested, under 10 active;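 active = Wild-type ribosome reporter drop at least double the humanized mutant ribosome reporter drop, growth loss under a set limit; inconclusive = no clear call, values can overlap the other calls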;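 note: wild-type GFP and H69 mutant RFP strains grown together 50/50 in each well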
AID977628: E. coli growth inhibition, wild-type GFP versus h24 humanized RFP strain, dose response, h24 mutant RFP vs wild-type GFP, cherry-pick. shares compounds with rRNA inh HTS. E. coli WT GFP strain growth, fluorescence, 24 h. activity change, negative = inhibition at 50 µM. 1,900 tested, under 10 active. AID 977628, 2014;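 active = compound lowering the normal-ribosome reporter at least twice as much as the humanized-ribosome reporter, growth loss under a set limit; inconclusive = no clear call, values can overlap the other calls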;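 note: wild-type GFP and h24 humanized RFP strains co-cultured 1 to 1 per well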
* marks the source's active call; other numbers are inactive results; u = inconclusive; x = no result shown.

SMILES	rRNA inh HTS	EWS-Fli block	LGR2 inh	E-sel inducer	AID977621	AID977628
C[C@@H]1CN([C@H](C)CO)S(=O)(=O)c2ccc(C#CC3(O)CCCC3)cc2O[C@@H]1CN(C)C(=O)c1ccncc1	4	-3	3	0	x	x
CN1CCN(C(=O)C[C@H]2CC[C@H]3[C@@H](COC[C@H](O)CN3C(=O)Nc3ccc(Cl)cc3)O2)CC1	-25*	-92	-19	0	x	u
CO[C@@H]1CC[C@H]2CCOc3ccc(C#N)cc3C(=O)N(C)C[C@H](C)C(=O)N(C)C[C@H]1O2	3	0	7	0	x	x
COc1ccc(NC(=O)CSc2n[nH]c(-c3ccncc3)n2)c([N+](=O)[O-])c1	-18*	x	5	0	u	-4.8
CCCCC(=O)N(Cc1ccc2c(c1)OCO2)Cc1nc2ccccc2c(=O)[nH]1	-23*	5	25	x	x	-3.8
CCS(=O)(=O)N1CC(=O)N2[C@H](CO)[C@@H](c3ccc(C#CC4CC4)cc3)[C@@H]2C1	2	-4	4	0	x	x
COc1ccccc1-c1ccc([C@@H]2[C@@H](C#N)N(C(=O)C3CCC3)[C@@H]2CO)cc1	1	-4	-14	1	x	x
C[C@H]1CN([C@@H](C)CO)C(=O)c2c(c3ccccc3n2C)-c2ccccc2CO[C@@H]1CN(C)Cc1ccccc1	-42*	-3	5	0	u	u
CC(=O)NC(Cc1ccc(F)c(F)c1)C(=O)NC1CCN(c2c(Cc3ccccc3)c(C)nc3ncnn23)CC1 (stereo not given)	-6	-44	-3	x	x	x
COc1ccccc1N1CCN(C(=O)CCSCc2ccccc2F)CC1	4	-2	-14	0	x	x
CN(Cc1ccccc1NS(=O)(=O)c1ccc(Cl)cc1)C1CCCCC1	-29*	4	0	0	-6.9	u
O=C(CSc1nc2ccccc2n1S(=O)(=O)c1cccc([N+](=O)[O-])c1)NCCc1ccccc1	-33*	-4	-6	1	-6.5	-8.4
CCOc1ccc(NC(=O)CCc2nnc3ccc(N4CCC(C)CC4)nn23)cc1	-20*	2	11	x	-1.4	x
C[C@@H]1CN([C@@H](C)CO)C(=O)CCCn2nncc2CO[C@@H]1CN(C)CC1CCCC1	-3	-3	-13	0	x	x
CCOC(=O)N1CCC(N(CCN(C)C)C(=S)Nc2cccc(OC)c2)CC1	12	0	-16	-2	x	x
Cc1ccsc1C(=O)C1CCCN(Cc2cc(F)ccc2-n2cccn2)C1 (stereo not given)	-33*	23	11	-4	-13	-14
COCCCNC(=O)c1ccc(-c2nc3ccccc3nc2-c2ccccc2)cc1	-32*	2	7	x	0.2	-3.1
CCn1ccnc1CN1CCCC(C(=O)c2ccc3cc(OC)ccc3c2)C1 (stereo not given)	-33*	30	-8	2	-5.8	-3.3
CC(CN1CCCC1)OC(=O)c1ccccc1Cl (stereo not given)	8	-2	4	x	x	x
COCCN1CCCC(CNCc2cn(C)nc2-c2ccc(Oc3ccccc3)cc2)C1 (stereo not given)	3	7	4	x	x	x
CCOC(=O)Cc1csc(SCC(=O)Nc2cc(C)ccc2OC)n1	-24*	5	7	4	x	u
NS(=O)(=O)c1cc(C(=O)OCC(=O)Nc2ccc(Cl)cc2[N+](=O)[O-])ccc1Cl	11	2	-8	x	x	x
Cc1cc(C(=O)NNS(=O)(=O)c2cc(C(=O)O)ccc2Cl)c(C)n1-c1ccccc1	0	34	-10	0	x	x

Screens: PubChem BioAssay, Broad Institute
